Data on one compound can be found in ChEMBL document CHEMBL5154772, “Biological Investigation of a Water-Soluble Isoginkgetin-Phosphate Analogue, Targeting the Spliceosome with In Vivo Antitumor Activity” (J Med Chem, 2022).

By inhibition is commonly meant the percentage by which the read-out fell short of the control. For orientation: Tmax means the time from dosing to the highest level. Usually CL/F stands for clearance divided by bioavailability, as obtained after extravascular dosing. The AUC(0-t) is the area under the concentration-time curve up to a stated or last time point. A low value points to less exposure.

Data set [1] is described as follows: Toxicity in C57BL/6 mouse assessed as change in body weight at 50 mg/kg, ip administered as single dose and measured after 15 days (reference value: 23.5 to 24.2 g). The note with it: in vivo, 360 h, time 15 day. The class given is organism-based. The gist of the method: (§1)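 Female C57BL/6 mice given one IP injection of 100 µL, at 50, 100, 250 or 500 mg/kg in sterile PBS, two mice per dose; PBS-injected controls. Behaviour checked right after and at 30 min. Body weight recorded every 2–3 days for 15 days, then liver, spleen and kidneys weighed.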

Data set [2] can be described thus: Toxicity in C57BL/6 mouse assessed as change in liver weight at 50 mg/kg, ip administered as single dose and measured after 15 days (reference value: 1.2 to 1.3 g). The class given is organism-based. The note with it: in vivo, 360 h, time 15 day. The essentials:
as §1

The nature of data set [3]: Toxicity in C57BL/6 mouse assessed as change in liver weight at 500 mg/kg, ip administered as single dose and measured after 15 days (reference value: 1.2 to 1.3 g). The class given is organism-based. The note with it: in vivo, 360 h, time 15 day. The essentials:
as §1

The nature of data set [4]: Antitumour activity against mouse wild type MCA-205 cells implanted in C57BL/6 mouse assessed as tumor size by measuring cell killing pretreatment at 2.5 mg/kg, iv administered starting from day 7 post inoculation at five days interval upto 17 days relative to control. The class given is functional. The note with it: time <= 17 day. The essentials: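 Female C57BL/6 mice (6 weeks old) given subcutaneous MCA205 WT fibrosarcoma in the right flank. 2.5 mg/kg given intravenously on days 7, 12 and 17 after inoculation; untreated controls. Tumour area recorded every 3–4 days until ethical endpoints, then tumour size at killing. Groups compared by one-way ANOVA.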

A short description of data set [5]: Metabolic stability in mouse liver microsomes assessed as parent compound remaining incubated for 45 mins in absence of NADPH by HPLC-MS/MS analysis. The class given is ADME, Microsome. The note with it: read-out: Stability. The gist of the method:
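Incubation with mouse or human liver microsomes for 45 min, with or without NADPH. Remaining parent compound was quantified over time by HPLC-MS/MS and expressed as % remaining; intrinsic clearance is given in μL/min/mg protein.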
For orientation: Microsomes from liver hold many membrane-bound enzymes, among them those of drug oxidation.

Data set [6] has as its target 3',5'-cyclic-AMP phosphodiesterase 4D (Homo sapiens) (UniProt Q08499). The data set can be described thus: Inhibition of PDE4D2 (unknown origin) at 10 uM. The essentials:
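Single-concentration safety screen at 10 μM across a 47-target panel. GPCRs were run in antagonist mode and enzymes in inhibitor mode.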

Data set [7] in a line: Tmax in C57BL/6J mouse at 0.711 mg/kg, iv administered as single dose measured up to 24 hrs. The class given is ADME, organism-based. The conditions noted are these: in vivo. The essentials:
(§2)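 Single intravenous dose. Mice were male C57BL/6J, 12 per route; tail-vein blood was collected under sodium heparin, with 3 mice sampled at each pair of times (0.083/2, 0.25/4, 0.5/8, 1/24 h). Dogs were male beagles (n=3); jugular blood was collected under K2 EDTA predose and at 0.083, 0.25, 0.5, 1, 2, 4, 6, 8 and 24 h. Plasma was prepared from the samples.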

The nature of data set [8]: Total clearance in C57BL/6J mouse at 9.103 mg/kg, ip administered as single dose measured up to 24 hrs. The class given is ADME, organism-based. The conditions noted are these: in vivo. The essentials: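 Male C57BL/6J mice, single IP dose. Tail-vein blood into sodium heparin for plasma. Twelve mice per route, three per pair of time points: 0.083 and 2 h, 0.25 and 4 h, 0.5 and 8 h, 1 and 24 h. Parameters derived from plasma concentration–time data.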

The nature of data set [9]: AUC(0 to t) in C57BL/6J mouse at 0.711 mg/kg, iv administered as single dose measured up to 24 hrs. The class given is ADME, organism-based. More on the design: dose 0.711 mg/kg, time < 24 hrs, route iv. The note with it: in vivo. The gist of the method: as §2
A short description of data set [10]: Toxicity in C57BL/6 mouse assessed as change in body weight at 250 mg/kg, ip administered as single dose and measured after 15 days (reference value: 23.5 to 24.2 g). The class given is organism-based. The note with it: in vivo, 360 h, time 15 day. The gist of the method:
as §1

3',5'-cyclic-AMP phosphodiesterase 4D (Homo sapiens), sequence (Q08499 whole entry): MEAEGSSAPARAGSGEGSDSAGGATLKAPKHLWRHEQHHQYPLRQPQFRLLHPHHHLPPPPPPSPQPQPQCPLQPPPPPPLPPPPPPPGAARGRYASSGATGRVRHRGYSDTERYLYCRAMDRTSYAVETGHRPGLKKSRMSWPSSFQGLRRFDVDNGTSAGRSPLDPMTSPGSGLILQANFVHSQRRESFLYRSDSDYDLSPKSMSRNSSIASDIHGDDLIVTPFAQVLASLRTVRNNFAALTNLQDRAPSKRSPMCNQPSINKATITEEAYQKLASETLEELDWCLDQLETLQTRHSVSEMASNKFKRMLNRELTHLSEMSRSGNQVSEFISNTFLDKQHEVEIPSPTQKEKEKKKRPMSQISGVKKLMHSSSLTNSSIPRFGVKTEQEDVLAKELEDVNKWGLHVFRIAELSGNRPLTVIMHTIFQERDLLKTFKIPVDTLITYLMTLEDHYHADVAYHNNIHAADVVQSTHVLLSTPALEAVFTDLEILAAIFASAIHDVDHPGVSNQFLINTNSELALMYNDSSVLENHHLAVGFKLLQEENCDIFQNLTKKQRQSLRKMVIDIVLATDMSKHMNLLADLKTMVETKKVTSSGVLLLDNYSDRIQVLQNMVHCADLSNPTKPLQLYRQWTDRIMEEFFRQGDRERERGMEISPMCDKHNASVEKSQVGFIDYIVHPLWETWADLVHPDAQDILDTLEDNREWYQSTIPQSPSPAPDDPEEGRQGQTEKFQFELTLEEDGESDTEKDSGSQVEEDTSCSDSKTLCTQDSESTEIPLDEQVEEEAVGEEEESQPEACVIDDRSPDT

For `COc1ccc(-c2cc(=O)c3c(O)cc(OP(=O)([O-])[O-])c(-c4cc(-c5cc(=O)c6c(O)cc(OP(=O)([O-])[O-])cc6o5)ccc4OC)c3o2)cc1.[Na+].[Na+].[Na+].[Na+]`, the Activity in [1] worked out at 19.5 g; in [2] it was 1 g; in [3], 1 g; in data set [4], 40%; in data set [10], 19.1 g. The remaining at 0.75 h in data set [5] turned out to be 72.4%. The same compound had an inhibition in [6] of 87.2%. Also, the Tmax in data set [7] was 5 min. In data set [8], the apparent clearance CL/F was 154 mL/min/kg. Besides, the AUC(0-t) at 24 h in data set [9] was 88.8 ng·h/mL.
